Measurements from ChEMBL document CHEMBL4017549, “Structural Basis of Inhibition of ERα-Coactivator Interaction by High-Affinity N-Terminus Isoaspartic Acid Tethered Helical Peptides” (J Med Chem, 2017).
Blank lines part the entries; values can stand above or below the compound they belong to. Active and inactive are the calls of the source. No cut-off for these calls is given here. Peptide text beside a SMILES is read from it. * marks the point of attachment. FITC = O=C1OC2(c3ccc(O)cc3Oc3cc(O)ccc32)c2ccc(NC(=S)*)cc21; βAla = NCCC(=O)O

Tests used:
[1] = tested on: MCF7; test: Cytotoxicity against human MCF7 cells assessed as cell viability up to 100 uM after 24 hrs by MTT assay; format: functional, cell-based
Procedure, shortened: (§1)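 MTT read-out. 5000−10000 cells/well seeded overnight in their own medium: MCF7 and MCF10A in DMEM with phenol red, 10% FBS, 37 °C, 5% CO2; T47D in RPMI1640 with insulin and 10% FBS; MDA-MB-231 in L-15, 10% FBS, no CO2. Serial peptide dilutions or DMSO for 20 h at 37 °C, then MTT 4 h more; formazan in DMSO, A570.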

[2] = tested on: MCF7; test: Cytotoxicity against human MCF7 cells assessed as reduction in cell viability at 1 uM after 24 hrs by MTT assay relative to control; format: cell-based; details: mcf7, 24 h
[3] = tested on: MCF7; test: Cytotoxicity against human MCF7 cells assessed as reduction in cell viability at 5 uM after 24 hrs by MTT assay relative to control; format: cell-based; details: mcf7, 24 h
[4] = molecular target: T1, Estrogen receptor (Homo sapiens, UniProt P03372); test: Binding affinity to recombinant human GFP-fused ERalpha LBD (301 to 553 residues) expressed in Escherichia coli BL21(DE3) after 40 mins in presence of 17beta-estradiol by fluorescence polarization assay
T1 sequence (P03372 whole entry): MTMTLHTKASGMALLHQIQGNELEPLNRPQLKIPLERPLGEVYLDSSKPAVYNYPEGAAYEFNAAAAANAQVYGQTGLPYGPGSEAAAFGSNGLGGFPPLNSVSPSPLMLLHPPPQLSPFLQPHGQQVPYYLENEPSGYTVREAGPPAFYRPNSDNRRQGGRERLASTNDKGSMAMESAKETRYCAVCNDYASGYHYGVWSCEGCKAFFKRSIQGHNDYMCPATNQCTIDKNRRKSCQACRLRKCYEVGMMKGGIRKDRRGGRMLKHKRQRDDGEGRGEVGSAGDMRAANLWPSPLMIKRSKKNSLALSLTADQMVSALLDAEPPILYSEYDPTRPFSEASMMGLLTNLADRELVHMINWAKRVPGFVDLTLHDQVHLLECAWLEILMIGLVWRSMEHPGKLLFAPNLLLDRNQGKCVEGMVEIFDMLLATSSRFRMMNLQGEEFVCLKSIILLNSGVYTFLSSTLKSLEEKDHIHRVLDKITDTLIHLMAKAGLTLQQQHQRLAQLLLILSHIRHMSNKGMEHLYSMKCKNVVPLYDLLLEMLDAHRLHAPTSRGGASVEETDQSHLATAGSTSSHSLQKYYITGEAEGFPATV

[5] = molecular target: Estrogen receptor beta (Homo sapiens, UniProt Q92731); test: Binding affinity to recombinant human GFP-fused ERbeta LBD (259 to 498 residues) expressed in Escherichia coli BL21(DE3) after 40 mins in presence of 17beta-estradiol by fluorescence polarization assay
Procedure, shortened: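 FITC-labelled peptide at 10 nM final, titrated with increasing purified LBD (ERβ LBD carrying C334S, C369S, C481S) in 20 mM Tris-HCl pH 8.0, 150 mM NaCl, 5% glycerol, 1 mM TCEP with 10 μM 17β-estradiol. Incubated 40 min in the dark, polarization read at 298 K (ex 480/em 535 nm). KD from nonlinear regression of polarization versus protein concentration.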

[6] = molecular target: T2, Progesterone receptor (Homo sapiens, UniProt P06401); test: Binding affinity to recombinant human GST-tagged PGR LBD (678 to 933 residues) expressed in Escherichia coli BL21 star(DE3) after 40 mins in presence of progesterone by fluorescence polarization assay
T2 sequence (P06401 whole entry): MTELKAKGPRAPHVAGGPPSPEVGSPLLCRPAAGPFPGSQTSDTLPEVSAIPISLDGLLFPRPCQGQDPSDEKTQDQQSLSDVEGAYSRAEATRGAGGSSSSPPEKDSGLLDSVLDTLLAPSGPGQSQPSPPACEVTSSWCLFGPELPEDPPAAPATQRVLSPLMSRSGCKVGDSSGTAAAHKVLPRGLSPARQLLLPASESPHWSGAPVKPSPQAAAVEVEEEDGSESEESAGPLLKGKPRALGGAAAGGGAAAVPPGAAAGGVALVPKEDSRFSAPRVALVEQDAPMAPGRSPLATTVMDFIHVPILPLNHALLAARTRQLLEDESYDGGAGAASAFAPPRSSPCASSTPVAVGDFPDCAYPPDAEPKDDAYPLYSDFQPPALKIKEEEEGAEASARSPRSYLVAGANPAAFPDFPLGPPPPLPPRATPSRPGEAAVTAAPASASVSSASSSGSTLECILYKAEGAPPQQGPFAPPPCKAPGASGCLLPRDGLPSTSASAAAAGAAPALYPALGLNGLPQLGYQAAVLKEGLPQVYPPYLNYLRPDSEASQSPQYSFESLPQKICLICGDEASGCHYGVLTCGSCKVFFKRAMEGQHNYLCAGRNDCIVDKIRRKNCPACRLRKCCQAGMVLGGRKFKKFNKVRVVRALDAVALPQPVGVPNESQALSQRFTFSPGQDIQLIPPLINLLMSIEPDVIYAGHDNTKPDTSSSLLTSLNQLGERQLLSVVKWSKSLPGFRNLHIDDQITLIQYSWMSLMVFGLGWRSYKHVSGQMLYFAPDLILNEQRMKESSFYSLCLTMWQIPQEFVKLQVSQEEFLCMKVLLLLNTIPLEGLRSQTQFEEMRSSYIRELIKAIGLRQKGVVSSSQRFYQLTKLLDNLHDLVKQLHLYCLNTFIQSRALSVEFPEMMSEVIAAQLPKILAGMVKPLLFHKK
Procedure, shortened: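 FITC-labelled peptide at 10 nM final with increasing GST-PgR LBD in 20 mM Tris-HCl pH 8.0, 150 mM NaCl, 5% glycerol, 1 mM TCEP plus 10 μM progesterone. 40 min dark incubation, polarization at 298 K (ex 480/em 535 nm). KD by nonlinear regression against protein concentration.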

[7] = molecular target: T3, Vitamin D3 receptor (Homo sapiens, UniProt P11473); test: Binding affinity to recombinant human GST-tagged VDR LBD (156 to 453 residues) expressed in Echerichia coli BL21 star (DE3) after 40 mins in presence of vitamin D3 by fluorescence polarization assay
T3 sequence (P11473 whole entry): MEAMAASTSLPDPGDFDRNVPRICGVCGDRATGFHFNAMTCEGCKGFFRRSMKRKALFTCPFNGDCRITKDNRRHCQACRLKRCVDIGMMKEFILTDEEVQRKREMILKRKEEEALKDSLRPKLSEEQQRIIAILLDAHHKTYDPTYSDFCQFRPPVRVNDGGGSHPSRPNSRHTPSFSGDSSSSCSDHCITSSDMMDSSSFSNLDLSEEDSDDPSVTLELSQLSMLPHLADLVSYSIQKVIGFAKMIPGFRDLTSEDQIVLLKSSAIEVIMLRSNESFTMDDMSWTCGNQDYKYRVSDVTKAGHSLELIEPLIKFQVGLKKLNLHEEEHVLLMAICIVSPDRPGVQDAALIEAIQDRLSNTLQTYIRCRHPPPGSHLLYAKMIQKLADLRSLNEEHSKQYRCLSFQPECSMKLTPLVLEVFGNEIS
Procedure, shortened: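 GST-VDR LBD titrated into 10 nM final FITC-labelled peptide in 20 mM Tris-HCl pH 8.0, 150 mM NaCl, 5% glycerol, 1 mM TCEP containing 10 μM vitamin D3. 40 min dark incubation, polarization at 298 K (ex 480/em 535 nm). KD by nonlinear regression.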

[8] = species: Homo sapiens; test: Selectivity ratio of Kd for recombinant human ERbeta LBD (259 to 498 residues) to Kd for recombinant human ERalpha LBD (301 to 553 residues)
Procedure, shortened: (§2)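 Ratio of KD values, each from fluorescence polarization of 10 nM FITC-peptide titrated with the respective LBD after 40 min in the dark at 298 K, with the matching ligand in buffer (10 μM 17β-estradiol, progesterone or vitamin D3).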

[9] = species: Homo sapiens; test: Selectivity ratio of Kd for recombinant human GST-tagged PGR LBD ([…] residues) to Kd for recombinant human ERalpha LBD (301 to 553 residues); procedure, shortened: as §2
[10] = species: Homo sapiens; test: Selectivity ratio of Kd for recombinant human GST-tagged VDR LBD (156 to 453 residues) to Kd for recombinant human ERalpha LBD (301 to 553 residues); procedure, shortened: as §2
[11] = Drug uptake in human MCF7 cells assessed per million cells at 5 uM after 3 hrs by FACS analysis; format: ADME, cell-based; details: mcf7, 3 h
Procedure, shortened: (§3)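 Adherent cells seeded overnight, then exposed to 5 μM FITC-labelled peptide or DMSO in FBS-free medium, 3 h, 37 °C. After PBS washes (three), about 10000 cells per sample analysed by flow cytometry; mean cellular fluorescence intensity calculated. More than two independent experiments, SEM.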

[12] = Drug uptake in human U2OS cells assessed per million cells at 5 uM after 3 hrs by FACS analysis; format: ADME, cell-based; procedure, shortened: as §3
[13] = molecular target: T4, Estrogen receptor (Homo sapiens) (UniProt P03372); test: Binding affinity to recombinant human GFP-fused ERalpha LBD (301 to 553 residues) expressed in Escherichia coli BL21(DE3) in presence of ERalpha inhibitor 4-hydroxytamoxifen by ITC
T4 sequence (whole entry): T1 sequence (P03372 whole entry)
Procedure, shortened: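 ITC at 25 °C. 50 μM peptide injected in 2 μL steps into 5 μM ERα LBD in 50 mM Tris pH 8.0, 150 mM NaCl, 1 mM TCEP containing 0.1 mM 4-hydroxytamoxifen instead of estradiol. Isotherm fitted.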

[14] = molecular target: T4, Estrogen receptor (Homo sapiens); test: Binding affinity to recombinant human GFP-fused ERalpha LBD (301 to 553 residues) expressed in Escherichia coli BL21(DE3) in presence of 17beta-estradiol by ITC
Procedure, shortened: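 ITC at 25 °C. 2 μL injections of 50 μM peptide into 5 μM ERα LBD in 50 mM Tris pH 8.0, 150 mM NaCl, 1 mM TCEP, 0.1 mM 17β-estradiol. Binding isotherm fitted for affinity.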

[15] = Drug uptake in human MCF7 cells at 5 uM after 3 hrs in presence of 10 nM E2 by DAPI-staining based confocal laser scanning microscopic analysis; details: mcf7, 3 h
[16] = tested on: MCF7; test: Cytotoxicity against human MCF7 cells assessed as cell viability at 20 uM after 24 hrs by MTT assay; format: functional; details: MCF7, 24 h, read-out: Activity
[17] = tested on: MCF7; test: Cytotoxicity against human MCF7 cells assessed as reduction in cell viability after 24 hrs by MTT assay; format: functional, cell-based; procedure, shortened: as §1
[18] = tested on: T47D; test: Cytotoxicity against human T47D cells assessed as reduction in cell viability up to 40 uM after 24 hrs by MTT assay; format: functional, cell-based; procedure, shortened: as §1
[19] = tested on: MCF-10A; test: Cytotoxicity against human MCF10A cells assessed as reduction in cell viability up to 40 uM after 24 hrs by MTT assay; format: cell-based; procedure, shortened: as §1
[20] = tested on: MDA-MB-231; test: Cytotoxicity against human MDA-MB-231 cells assessed as reduction in cell viability up to 40 uM after 24 hrs by MTT assay; format: functional, cell-based; procedure, shortened: as §1
[21] = molecular target: T4, Estrogen receptor (Homo sapiens); test: Inhibition of ERalpha in human MCF7 cells assessed as downregulation of 17beta-estradiol-mediated pS2 mRNA expression at 5 uM preincubated for 4 hrs followed by 17beta-estradiol addition measured after 16 hrs by quantitative RT-PCR analysis; format: cell-based
Procedure, shortened: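 MCF-7 cells hormone-depleted 72 h in phenol red-free DMEM with 5% charcoal-treated serum, given peptides or DMSO for 4 h, then 100 nM 17β-estradiol or DMSO for 16 h. pS2 mRNA measured by quantitative RT-PCR, normalized to β-actin. Three independent experiments, mean ± SEM.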

[22] = molecular target: T4, Estrogen receptor (Homo sapiens); test: (§4) Inhibition of recombinant human GFP-fused ERalpha LBD (301 to 553 residues) expressed in human […] cells assessed as downregulation of 17beta-estradiol-induced transcription at 5 uM preincubated for 4 hrs followed by E2 addition measured after 20 hrs by dual luciferase reporter gene assay; format: cell-based
Procedure, shortened: (§5)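 U2OS cells in phenol red-free DMEM with 10% charcoal-stripped FBS, transfected 4 h with pEGFP-C1-ERα, 3XERE firefly luciferase reporter and pRL-TK Renilla plasmids. Peptides for 4 h, then 10 nM E2 or DMSO for 20 h. Lysates read by dual-luciferase; firefly normalized to Renilla, then to DMSO-treated control. SEM from more than two independent experiments.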

[23] = molecular target: T4, Estrogen receptor (Homo sapiens); test: as §4, with “20 hrs in presence of tamoxifen by dual” for “20 hrs by dual”; format: cell-based; procedure, shortened: as §5

Sequence of Estrogen receptor beta (Q92731 whole entry, the tested form may be a part): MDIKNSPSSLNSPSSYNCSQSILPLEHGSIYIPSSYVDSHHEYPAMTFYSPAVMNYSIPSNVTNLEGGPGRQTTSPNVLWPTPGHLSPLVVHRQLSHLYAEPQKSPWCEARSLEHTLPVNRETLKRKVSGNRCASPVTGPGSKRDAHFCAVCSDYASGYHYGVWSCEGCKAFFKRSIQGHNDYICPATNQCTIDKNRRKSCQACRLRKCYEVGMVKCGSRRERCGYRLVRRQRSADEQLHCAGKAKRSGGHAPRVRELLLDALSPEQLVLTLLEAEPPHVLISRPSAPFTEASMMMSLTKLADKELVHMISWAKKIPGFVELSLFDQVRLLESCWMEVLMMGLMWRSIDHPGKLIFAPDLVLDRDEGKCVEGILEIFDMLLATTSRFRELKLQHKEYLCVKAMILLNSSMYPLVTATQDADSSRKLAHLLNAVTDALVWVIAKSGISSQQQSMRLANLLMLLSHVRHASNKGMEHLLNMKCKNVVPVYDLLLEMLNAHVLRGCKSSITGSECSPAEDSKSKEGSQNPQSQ

SMILES: CC/C(=C(\c1ccccc1)c1ccc(OCCN(C)C)cc1)c1ccccc1 [TAMOXIFEN]
Activity [1]: Active
Activity [2]: < 20%
Activity [3]: < 20%

Kd [4]: 118 nM
Kd [5]: 213 nM
Kd [6]: 82 nM
Kd [7]: 142 nM
Selectivity ratio [8]: 1.8
Selectivity ratio [9]: 0.7
Selectivity ratio [10]: 1.2
Drug uptake [11]: Active
Drug uptake [12]: Active
Activity [13]: inactive
Activity [14]: Active
Drug uptake [15]: Not Active
SMILES: CC[C@H](C)[C@H](NC(=O)[C@H](CCCCN)NC(=O)[C@H](Cc1cnc[nH]1)NC(=O)CCNC(=S)Nc1ccc2c(c1)C(=O)OC21c2ccc(O)cc2Oc2cc(O)ccc21)C(=O)N[C@@H](CC(C)C)C(=O)N[C@@H](Cc1cnc[nH]1)C(=O)N[C@@H](CCCNC(=N)N)C(=O)N[C@@H](CC(C)C)C(=O)N[C@@H](CC(C)C)C(=O)N[C@@H](CCC(N)=O)C(N)=O ({FITC-βAla}-HKILHRLLQ-NH2)

inhibition [21]: Active
inhibition [22]: Active
inhibition [23]: Active
SMILES: CC[C@H](C)[C@@H]1NC(=O)C[C@H](NC(=O)[C@H](CCCNC(=N)N)NC(=O)CCNC(=O)[C@H](Cc2c[nH]c3ccccc23)NC(C)=O)C(=O)NCC(C(=O)N[C@@H](CCCNC(=N)N)C(=O)NC(CC(C)(C)C)C(=O)NC(CC(C)(C)C)C(=O)N[C@@H](CCC(N)=O)C(N)=O)NC(=O)C(CC(C)(C)C)NC1=O (stereo partly specified)
viability at 20 µM [16]: 14%
Activity [17]: Dose-dependent effect
IC50 ([17]; MCF7, 24 h): 12000 nM
Activity [18]: Active
Activity [19]: Non-Toxic
Activity [20]: inactive
Activity [2]: < 20%
Activity [3]: < 20%
